# Measurements: ChEMBL document CHEMBL4270599, “Synthesis of a 3'-C-ethynyl-β-d-ribofuranose purine nucleoside library: Discovery of C7-deazapurine analogs as potent antiproliferative nucleosides” (Eur J Med Chem, 2018)
# pIC50: −log10 of the molar value.
# Legend:
# [1] = tested on: CCRF-CEM; assay: Antiproliferative activity against human CEM cells after 72 hrs by Coulter counter method; type: functional, cell-based
# Summary of the method: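 Cell count assay in 96-well microtiter plates; (5–7.5) × 10⁴ tumor cells per well plus test compound. Cells proliferated at 37 °C in humidified CO₂-controlled atmosphere, 48 h for murine leukemia L1210, 72 h for human lymphocytic CEM and cervix carcinoma HeLa. Counted by Coulter counter; IC₅₀ is the concentration that inhibits proliferation by 50%.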
# [2] = tested on: SR; assay: Cytotoxicity against human SR cells after 48 hrs by SRB assay; type: functional
# [3] = tested on: HCC 2998; assay: Cytotoxicity against human HCC2998 cells after 48 hrs by SRB assay; type: functional; settings: HCC 2998, 48 h
# [4] = tested on: SF-539; assay: Cytotoxicity against human SF539 cells after 48 hrs by SRB assay; type: functional; settings: SF-539, 48 h
# [5] = tested on: SNB-75; assay: Cytotoxicity against human SNB75 cells after 48 hrs by SRB assay; type: functional; settings: SNB-75, 48 h
# [6] = tested on: SK-MEL-28; assay: Cytotoxicity against human SK-MEL-28 cells after 48 hrs by SRB assay; type: functional; settings: SK-MEL-28, 48 h
# [7] = tested on: RXF 393; assay: Cytotoxicity against human RXF393 cells after 48 hrs by SRB assay; type: functional; settings: RXF 393, 48 h
# [8] = tested on: MDA-MB-231; assay: Cytotoxicity against human MDA-MB-231 cells after 48 hrs by SRB assay; type: functional; settings: MDA-MB-231, 48 h
# [9] = tested on: HL-60(TB); assay: Growth inhibition of human HL-60(TB) cells assessed as cell growth at 10^-8 M incubated for 48 hrs by sulforhodamine B assay relative to control; type: functional; settings: HL-60, 48 h, read-out: Activity
# [10] = tested on: K562; assay: Growth inhibition of human K562 cells assessed as cell growth at 10^-8 M incubated for 48 hrs by sulforhodamine B assay relative to control; type: functional; settings: K562, 48 h, read-out: Activity
# [11] = tested on: A549; assay: Growth inhibition of human A549/ATCC cells assessed as cell growth at 10^-8 M incubated for 48 hrs by sulforhodamine B assay relative to control; type: functional; settings: A549, 48 h, read-out: Activity
# [12] = tested on: HOP-62; assay: Growth inhibition of human HOP62 cells assessed as cell growth at 10^-8 M incubated for 48 hrs by sulforhodamine B assay relative to control; type: functional; settings: HOP-62, 48 h, read-out: Activity
# [13] = tested on: SF-539; assay: Growth inhibition of human SF539 cells assessed as cell growth at 10^-8 M incubated for 48 hrs by sulforhodamine B assay relative to control; type: functional; settings: SF-539, 48 h, read-out: Activity
# [14] = tested on: IGROV-1; assay: Growth inhibition of human IGROV1 cells assessed as cell growth at 10^-8 M incubated for 48 hrs by sulforhodamine B assay relative to control; type: functional; settings: IGROV-1, 48 h, read-out: Activity
# [15] = tested on: RXF 393; assay: Growth inhibition of human RXF393 cells assessed as cell growth at 10^-8 M incubated for 48 hrs by sulforhodamine B assay relative to control; type: functional; settings: RXF 393, 48 h, read-out: Activity
# [16] = tested on: HOP-62; assay: Growth inhibition of human HOP62 cells assessed as cell growth at 10^-7 M incubated for 48 hrs by sulforhodamine B assay relative to control; type: functional; settings: HOP-62, 48 h, read-out: Activity
# [17] = tested on: COLO 205; assay: Growth inhibition of human COLO205 cells assessed as cell growth at 10^-7 M incubated for 48 hrs by sulforhodamine B assay relative to control; type: functional; settings: COLO 205, 48 h, read-out: Activity
# [18] = tested on: HCC 2998; assay: Growth inhibition of human HCC2998 cells assessed as cell growth at 10^-7 M incubated for 48 hrs by sulforhodamine B assay relative to control; type: functional; settings: HCC 2998, 48 h, read-out: Activity
# [19] = tested on: SF-539; assay: Growth inhibition of human SF539 cells assessed as cell growth at 10^-7 M incubated for 48 hrs by sulforhodamine B assay relative to control; type: functional; settings: SF-539, 48 h, read-out: Activity
# [20] = tested on: Malme-3M; assay: Growth inhibition of human MALME-3M cells assessed as cell growth at 10^-7 M incubated for 48 hrs by sulforhodamine B assay relative to control; type: functional; settings: read-out: Activity
# [21] = tested on: HL-60(TB); assay: Growth inhibition of human HL-60(TB) cells assessed as cell growth at 10^-6 M incubated for 48 hrs by sulforhodamine B assay relative to control; type: functional; settings: HL-60, 48 h, read-out: Activity
# [22] = tested on: RPMI-8226; assay: Growth inhibition of human RPMI8226 cells assessed as cell growth at 10^-6 M incubated for 48 hrs by sulforhodamine B assay relative to control; type: functional; settings: RPMI-8226, 48 h, read-out: Activity
# [23] = tested on: OVCAR-5; assay: Growth inhibition of human OVCAR5 cells assessed as cell growth at 10^-6 M incubated for 48 hrs by sulforhodamine B assay relative to control; type: functional; settings: OVCAR-5, 48 h, read-out: Activity
# [24] = tested on: OVCAR-8; assay: Growth inhibition of human OVCAR8 cells assessed as cell growth at 10^-6 M incubated for 48 hrs by sulforhodamine B assay relative to control; type: functional; settings: OVCAR-8, 48 h, read-out: Activity
# [25] = tested on: SN12C; assay: Growth inhibition of human SN12C cells assessed as cell growth at 10^-6 M incubated for 48 hrs by sulforhodamine B assay relative to control; type: functional; settings: read-out: Activity
# [26] = tested on: MDA-MB-231; assay: Growth inhibition of human MDA-MB-231 cells assessed as cell growth at 10^-6 M incubated for 48 hrs by sulforhodamine B assay relative to control; type: functional; settings: MDA-MB-231, 48 h, read-out: Activity
# [27] = tested on: M14; assay: Growth inhibition of human M14 cells assessed as cell growth at 10^-5 M incubated for 48 hrs by sulforhodamine B assay relative to control; type: functional; settings: M14, 48 h, read-out: Activity
# [28] = tested on: SK-MEL-28; assay: Growth inhibition of human SK-MEL-28 cells assessed as cell growth at 10^-5 M incubated for 48 hrs by sulforhodamine B assay relative to control; type: functional; settings: SK-MEL-28, 48 h, read-out: Activity
# [29] = tested on: K562; assay: Growth inhibition of human K562 cells assessed as cell growth at 10^-4 M incubated for 48 hrs by sulforhodamine B assay relative to control; type: functional; settings: K562, 48 h, read-out: Activity
# [30] = tested on: PC-3; assay: Growth inhibition of human PC3 cells assessed as cell growth at 10^-4 M incubated for 48 hrs by sulforhodamine B assay relative to control; type: functional; settings: PC-3, 48 h, read-out: Activity
# [31] = tested on: 786-0; assay: Cytotoxicity against human 786-0 cells after 48 hrs by SRB assay; type: functional; settings: 786-0, 48 h
# [32] = read-out: LC50 (the source's name)
# [33] = read-out: pLC50 (the source's name) (converted)
compound,measurement,setting,value
C#C[C@@]1(O)[C@@H](CO)O[C@@H](n2cc(F)c3c(N)ncnc32)[C@@H]1O,pIC50,[1],6.80
same,CC50,[2]; [32],> 100000 nM
same,TGI,[2]; read-out: TGI,> 100000 nM
same,GI50,[2]; read-out: pGI50 (converted),186 nM
same,TGI,[2]; read-out: pTGI,> 100000 nM
same,TGI,[3]; read-out: TGI,2820 nM
same,GI50,[3]; read-out: pGI50 (converted),603 nM
same,CC50,[3]; [33],15800 nM
same,TGI,[3]; read-out: pTGI (converted),2820 nM
same,CC50,[4]; [32],> 100000 nM
same,TGI,[4]; read-out: TGI,5290 nM
same,GI50,[4]; read-out: pGI50 (converted),1320 nM
same,TGI,[4]; read-out: pTGI (converted),5250 nM
same,TGI,[5]; read-out: TGI,2320 nM
same,GI50,[5]; read-out: pGI50 (converted),1020 nM
same,CC50,[5]; [33],5250 nM
same,TGI,[5]; read-out: pTGI (converted),2340 nM
same,TGI,[6]; read-out: TGI,> 100000 nM
same,GI50,[6]; read-out: pGI50 (converted),4270 nM
same,CC50,[6]; [33],> 100000 nM
same,TGI,[6]; read-out: pTGI (converted),> 100000 nM
same,CC50,[7]; [32],> 100000 nM
same,TGI,[7]; read-out: TGI,2990 nM
same,GI50,[7]; read-out: pGI50 (converted),724 nM
same,TGI,[7]; read-out: pTGI (converted),3020 nM
same,CC50,[8]; [32],> 100000 nM
same,TGI,[8]; read-out: TGI,2980 nM
same,GI50,[8]; read-out: pGI50 (converted),380 nM
same,TGI,[8]; read-out: pTGI (converted),2950 nM
same,growth at 0.01 µM,[9],93%
same,growth at 0.01 µM,[10],100%
same,growth at 0.01 µM,[11],93%
same,growth at 0.01 µM,[12],90%
same,growth at 0.01 µM,[13],104%
same,growth at 0.01 µM,[14],105%
same,growth at 0.01 µM,[15],94%
same,growth at 0.1 µM,[16],101%
same,growth at 0.1 µM,[17],81%
same,growth at 0.1 µM,[18],97%
same,growth at 0.1 µM,[19],107%
same,growth at 0.1 µM,[20],98%
same,growth at 1 µM,[21],20%
same,growth at 1 µM,[22],1%
same,growth at 1 µM,[23],65%
same,growth at 1 µM,[24],15%
same,growth at 1 µM,[25],17%
same,growth at 1 µM,[26],22%
same,growth at 10 µM,[27],-48%
same,growth at 10 µM,[28],37%
same,growth at 100 µM,[29],6%
same,growth at 100 µM,[30],-31%
same,TGI,[31]; read-out: TGI,2840 nM
same,GI50,[31]; read-out: pGI50 (converted),708 nM
same,TGI,[31]; read-out: pTGI (converted),2820 nM
